pIC50: −log10 of the molar value. Counter-ions that a name gives are not always drawn.
Experiments:
Trypanosoma brucei [1] = assay: Antitrypanosomal activity against Trypanosoma brucei 427; type: functional, organism-based
Trypanosoma brucei [2] = assay: Trypanocidal activity against bloodstream form of Trypanosoma brucei 427 after 48 hrs; type: functional, organism-based; details: Trypanosoma brucei, 427, 48 h
[3] = Selectivity index, ratio of IC50 for rat L6 cells to IC 50 for Trypanosoma brucei 427; type: toxicity, cell-based; details: L6 cells versus Trypanosoma brucei 427, read-out: Selectivity Index
Plasmodium falciparum = assay: Antiplasmodial activity against chloroquine-resistant Plasmodium falciparum K1; type: functional, organism-based
Method in brief: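 K1 parasites grown in human A+ erythrocytes in RPMI 1640 with A+ serum and D-glucose; predominantly early ring-stage cultures used. Twofold serial dilutions run in duplicate from DMSO stocks (final DMSO ≤0.5%), at 2.5% haematocrit and 1% parasitaemia. Incubation was 48 h at 37 °C under 93% N2/3% O2/4% CO2. Growth was read as lactate dehydrogenase activity (APAD/NBT, 550 nm), and IC50 was taken by linear regression.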

L6 = assay: Cytotoxicity against rat L6 cells after 6 days by Alamar blue assay; type: cell-based; details: L6, 144 h
Method in brief: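 Rat skeletal myoblast L6 cells seeded at 1 × 10^4 ml−1 in growth medium with a range of compound concentrations and held 6 days at 37 °C. Alamar Blue was then added and fluorescence read after a further 8 h. IC50 is the mean of triplicate experiments ± SEM.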

[4] = Selectivity index, ratio of IC50 for rat L6 cells to IC50 for chloroquine-resistant Plasmodium falciparum K1; type: toxicity, cell-based; details: read-out: Selectivity Index

SMILES | pIC50 (Trypanosoma brucei [1]) | pIC50 (Trypanosoma brucei [2]) | IC90 (Trypanosoma brucei [2]) [nM] | pIC50 (L6) | also measured
CC1=CC2Cc3nc4cc(Cl)ccc4c(N)c3C(C1)C2 (centres undefined) | 6.52 |  |  |  | 
CC(C)C1=CC2Cc3nc4ccccc4c(N)c3C(C1)C2 (centres undefined) | 6.52 |  |  |  | 
Nc1c2c(nc3ccccc13)CC1C=C(c3ccccc3)CC2C1 (centres undefined) |  | 5.78 | 4700 | 5.45 | selectivity ratio [3]: 2.1; pIC50 (Plasmodium falciparum): 5.15; selectivity ratio [4]: 2.1
CC1=CC2Cc3nc4cccc(F)c4c(N)c3C(C1)C2 (centres undefined) |  | 5.43 | 15800 |  | 
C=CCC1=CC2Cc3nc4ccccc4c(N)c3C(C1)C2 (centres undefined) | 6.52 |  |  |  | 
CCC1=C[C@@H]2Cc3nc4cc(Cl)ccc4c(N)c3[C@H](C1)C2 [HUPRINE X HYDROCHLORIDE] | 6.52 | 6.08 |  | 4.90 | 

Source: ChEMBL document CHEMBL1681701, “Huprines as a new family of dual acting trypanocidal-antiplasmodial agents” (Bioorg Med Chem, 2011)
